Results reported in ChEMBL document CHEMBL4834396, “Molecular Recognition and Imaging of Human Telomeric G-Quadruplex DNA in Live Cells: A Systematic Advancement of Thiazole Orange Scaffold To Enhance Binding Specificity and Inhibition of Gene Expression” (J Med Chem, 2021).
The source made the active and inactive calls. The calls are words filed in the database; no cut-off is given here.

Legend:
Quadruplex DNA = test: Binding affinity to G4 quadruplex DNA in human U87 cells assessed as increase in BG4-induced fluorescence signal at 5 uM incubated for 30 mins by immunofluorescence based confocal microscopic analysis; assay type: cell-based
Procedure, shortened: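 U87 cells fixed in 4% paraformaldehyde for 15 min, permeabilized with 0.1% Triton X-100 at 37 °C for 30 min, blocked with 5% goat serum for 3 h. BG4 antibody 3 h at 37 °C, then DyLight 405 anti-mouse IgG 3 h at 37 °C, then ligand 5 μM for 30 min. Confocal imaging for co-localization.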

[1] = test system: Quadruplex DNA [UNDEFINED MUTATION]; test: Effect on confirmation of telomeric Htg24 G-quadruplex DNA G16A mutant (unknown origin) assessed as parallel topology at 5 uM at pH 7.4 by circular dichroism analysis; assay type: nucleic-acid assay; details: Homo sapiens
Procedure, shortened: (§1)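 CD spectra recorded on G4-DNA and ligand, each at 5 μM, in 10 mM Tris-HCl, pH 7.4, with 60 mM KCl. Scan range 220–340 nm in a 1 mm quartz cuvette, 1 nm bandwidth and step, 0.5 s/point. Each spectrum is the average of three scans.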

[2] = test system: Quadruplex DNA [UNDEFINED MUTATION]; test: Binding affinity to telomeric Htg24 G-quadruplex DNA G3T mutant (unknown origin) assessed as negative fluorescence signal at 5 uM under pH condition 7.4 by fluorescence titration analysis; assay type: nucleic-acid assay; details: Homo sapiens
Procedure, shortened: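 Ligand held at 5 μM and mixed with each Htg24 point mutant in Tris-HCl buffer containing 60 mM KCl, pH 7.4. Fluorescence was read, and the signal change was computed as (F mutant − F wild type)/F wild type.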

[3] = test system: Quadruplex DNA [UNDEFINED MUTATION]; test: Effect on confirmation of telomeric Htg24 G-quadruplex DNA T19G mutant (unknown origin) assessed as hybrid topology at 5 uM at pH 7.4 by circular dichroism analysis; assay type: nucleic-acid assay; details: Homo sapiens; procedure, shortened: as §1

Activity [1]: Active
Activity [2]: Active
Activity [3]: Active
SMILES: CN(C)c1ccc(/C=C/c2cc(/C=C3\Sc4ccccc4N3CCCN3CCOCC3)c3ccccc3[n+]2C)cc1.[I-]
Activity (Quadruplex DNA): Active
